# How the values were obtained:
# [1] = melting temperature; fluorescence melt of hairpins on a sequencing array, two-state fit, raised by 9.35 °C to match UV melts; settings: sodium 0.088 M
# Outline: (§1)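 In 50 mM Na-HEPES pH 8.0 containing 25 mM NaCl, hairpins from the library on a sequenced MiSeq flow cell were imaged for Cy3 fluorescence at 2.5 °C steps up to 60 °C, with Cy3 and quencher oligos annealed. After normalisation to pre-quench Cy3 and to control constructs, two-state fits with bootstrapping gave melting temperature and folding enthalpy. Four replicates were combined by inverse-variance weighting, and fitted temperatures were shifted up by 9.35 °C to match UV melts.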
# [2] = folding enthalpy; higher = less favourable; fluorescence melt of hairpins on a sequencing array, two-state fit; settings: sodium 0.088 M
# Outline: as §1
Sequence,Tm [1],folding enthalpy [2]
GCACGCTCGAAAGAGTGC (((..(((....)))))),50.2 °C,-20.9 kcal/mol
GCACGGCGAAAGCAGAGC ((.(.((....)).).)),53 °C,-20 kcal/mol
GCACGGCGAAAGCAGGGC ((.(.((....)).).)),65.8 °C,-36 kcal/mol
GCACGGCGAAAGCCTGC (((.(((....)))))),58.7 °C,-18.1 kcal/mol
GCACGGCGAAAGCGCTGC (((..((....))..))),52 °C,-17.5 kcal/mol
GCACGGCGAAAGCTGAGC ((.(.((....)).).)),55.8 °C,-19 kcal/mol
GCACGGCGAAAGCTGGGC ((.(.((....)).).)),67.5 °C,-31.5 kcal/mol
GCACGGGGAAACCCGCAC (..((((....))))..),25.2 °C,-9.35 kcal/mol
GCACTACGAAAGTATTGC (((.(((....))).))),45.9 °C,-31.2 kcal/mol
GCACTCCGAAAGGAATGC (((.(((....))).))),51.1 °C,-38.6 kcal/mol
GCACTCCGAAAGGACTGC (((.(((....))).))),40.4 °C,-18.5 kcal/mol
GCACTCGAAAGAGAGTGC ((((((....)))..))),59.9 °C,-38.7 kcal/mol
GCACTCGAAAGAGCGTGC ((((((....)))..))),43.2 °C,-25.9 kcal/mol
GCACTCGAAAGAGCTGC ((((((....))).))),48.1 °C,-28.3 kcal/mol
GCACTCGAAAGAGCTTGC ((((((....)))..))),36.6 °C,-19.1 kcal/mol
GCACTCGAAAGAGGTTGC ((((((....)))..))),37.6 °C,-18.6 kcal/mol
GCACTCGAAAGAGTTTGC ((((((....)))..))),35.9 °C,-17.5 kcal/mol
GCACTGCGAAAGCAACGC ((..(((....)))..)),36.2 °C,-14.2 kcal/mol
GCACTGCGAAAGCACGGC ((..(((....)))..)),38.4 °C,-17.6 kcal/mol
GCACTGCGAAAGCCATGC (((..((....))..))),38.1 °C,-14.7 kcal/mol
GCACTGCGAAAGCTGGGC ((.(.((....)).).)),64.3 °C,-36.6 kcal/mol
GCACTGGGAAACCAGTAC (.(((((....))))).),38.1 °C,-14.9 kcal/mol
GCACTGGGAAACTAGTGC (((((.(....).))))),53.2 °C,-38.9 kcal/mol

Sequence,Tm [1],folding enthalpy [2]
GCACTGGGAAACTGGTGC ((((..(....)..)))),48.8 °C,-33 kcal/mol
GCACTTCGAAAGAATTGC (((.(((....))).))),42.6 °C,-31.6 kcal/mol
GCACTTGAAAAAGTGC ((((((....)))))),61.2 °C,-41.2 kcal/mol
GCACTTGGAAACAAGTAC (.(((((....))))).),37.9 °C,-19.3 kcal/mol
GCACTTTCGAAAGAATGC (((..(((....)))))),33.2 °C,-14.6 kcal/mol
GCAGAAACGAAAGTTTGC (((..(((....)))))),35.7 °C,-20.3 kcal/mol
GCAGAACGAAAGTTGTGC (((.(((....))).))),55.4 °C,-32.1 kcal/mol
GCAGAAGGAAACTTCTAC (.(((((....))))).),27.8 °C,-11.7 kcal/mol
GCAGAAGGAAACTTCTGC (((((((....))))))),60.7 °C,-44.4 kcal/mol
GCAGACGGAAACGTTTGC (((.(((....))).))),53.8 °C,-46.1 kcal/mol
GCAGAGCGAAAGCCCCGC ((.(.((....)).).)),36.9 °C,-10.1 kcal/mol
GCAGAGCGAAAGCCCTGC ((((.((....)).)))),63.2 °C,-29.1 kcal/mol
GCAGAGCGAAAGCTAAGC ((..(((....)))..)),43.8 °C,-15.1 kcal/mol
GCAGAGCGAAAGCTACGC ((..(((....)))..)),47.2 °C,-13.9 kcal/mol
GCAGAGCGAAAGCTGAGC ((..(((....)))..)),43.1 °C,-11.8 kcal/mol
GCAGAGCGAAAGCTGCGC ((..(((....)))..)),61.3 °C,-21 kcal/mol
GCAGAGCGAAAGCTGGGC ((..(((....)))..)),50.7 °C,-19.6 kcal/mol
GCAGAGCGAAAGCTGTGC (((.(((....))).))),59 °C,-44.2 kcal/mol
GCAGAGGGAAACCTTTGC (((.(((....))).))),45.2 °C,-32.9 kcal/mol
GCAGAGGGAAACTTCTGC (((((.(....).))))),48 °C,-35 kcal/mol
GCAGATCGAAAGATGTGC (((.(((....))).))),53.6 °C,-35.1 kcal/mol
GCAGATCGAAAGATTGC (((.(((....)))))),44.1 °C,-23.1 kcal/mol
GCAGATGGAAACATCCGC ((.((((....)))).)),42.5 °C,-23.9 kcal/mol

Sequence,Tm [1],folding enthalpy [2]
GCAGCACCGAAAGGTTGC (((..(((....)))))),43.9 °C,-14 kcal/mol
GCAGCAGGAAACCACTGC ((((..(....)..)))),34.7 °C,-18.8 kcal/mol
GCAGCCGAAAGGCCCTGC ((((((....)))..))),34.8 °C,-12.5 kcal/mol
GCAGCCGAAAGGCGGTGC ((((((....)))..))),57.1 °C,-15 kcal/mol
GCAGCCGGAAACGGCCAC (..((((....))))..),36.2 °C,-9.09 kcal/mol
GCAGCGCGAAAGCACGGC ((.(.((....)).).)),53.9 °C,-22.9 kcal/mol
GCAGCGCGAAAGCCCCGC ((.(.((....)).).)),37 °C,-9.42 kcal/mol
GCAGCGCGAAAGCGAGGC ((..(((....)))..)),63.8 °C,-19.2 kcal/mol
GCAGCGCGAAAGCGGAGC ((..(((....)))..)),56 °C,-17.7 kcal/mol
GCAGCGCGAAAGCGTGC (((.(((....)))))),62.2 °C,-14 kcal/mol
GCAGCGCGAAAGCTCTGC ((((.((....)).)))),62 °C,-31.9 kcal/mol
GCAGCGCGAAAGCTGTGC (((..((....))..))),44.8 °C,-18.8 kcal/mol
GCAGCGGGAAACCGCCAC (..((((....))))..),29.8 °C,-8.97 kcal/mol
GCAGCTGGAAACAGCCAC (..((((....))))..),31 °C,-10.6 kcal/mol
GCAGGACCGAAAGGTTGC (((..(((....)))))),44.8 °C,-20.7 kcal/mol
GCAGGACGAAAGTCTTGC (((.(((....))).))),58.5 °C,-41.5 kcal/mol
GCAGGAGGAAACTTCTGC ((((.((....)).)))),49.9 °C,-39.5 kcal/mol
GCAGGCGAAAGCCGATGC ((((((....)))..))),53.9 °C,-13.3 kcal/mol
GCAGGCGAAAGCCGGTGC ((((((....)))..))),53.8 °C,-14.5 kcal/mol
GCAGGCGGAAACACCTGC (((((.(....).))))),54.1 °C,-48.9 kcal/mol
GCAGGCGGAAACGCCCGC ((.((((....)))).)),59.3 °C,-15.8 kcal/mol
GCAGGCGGAAACGCCTAC (.(((((....))))).),43.9 °C,-9.53 kcal/mol
GCAGGCGGAAACGCTTGC (((.(((....))).))),62.1 °C,-38.5 kcal/mol

Sequence,Tm [1],folding enthalpy [2]
GCAGGCTCGAAAGAGTGC (((..(((....)))))),36.6 °C,-19.8 kcal/mol
GCAGGGCGAAAGCACCGC ((.(.((....)).).)),57.7 °C,-16 kcal/mol
GCAGGGCGAAAGCCTGGC ((..(((....)))..)),59.8 °C,-20.2 kcal/mol
GCAGGGCGAAAGCGGTGC (((..((....))..))),52.8 °C,-21.4 kcal/mol
GCAGGGCGAAAGCGTTGC (((..((....))..))),54.1 °C,-19.1 kcal/mol
GCAGGGCGAAAGCTTTGC (((..((....))..))),50.7 °C,-19.8 kcal/mol
GCAGGGGGAAACCCCCGC ((.((((....)))).)),61.6 °C,-14.5 kcal/mol
GCAGGGTCGAAAGACTGC (((..(((....)))))),45.8 °C,-23.4 kcal/mol
GCAGGTACGAAAGTATGC (((..(((....)))))),33.9 °C,-18 kcal/mol
GCAGGTCGAAAGACTGC (((.(((....)))))),55.9 °C,-29.8 kcal/mol
GCAGGTGGAAACACCTAC (.(((((....))))).),39.3 °C,-15.4 kcal/mol
GCAGTACGAAAGTAATGC (((.(((....))).))),55.4 °C,-40 kcal/mol
GCAGTAGGAAACTGCTGC ((((.((....)).)))),57 °C,-31 kcal/mol
GCAGTCGAAAGACATGC ((((((....))).))),51.5 °C,-24.1 kcal/mol
GCAGTCGAAAGACATTGC ((((((....)))..))),38.1 °C,-17.1 kcal/mol
GCAGTCGGAAACAACTGC (((((.(....).))))),46.1 °C,-32.9 kcal/mol
GCAGTGCGAAAGCAAGGC ((..(((....)))..)),56.7 °C,-16.1 kcal/mol
GCAGTGCGAAAGCCCAGC ((.(.((....)).).)),38 °C,-15.4 kcal/mol
GCAGTGCGAAAGCCGTGC (((..((....))..))),46.4 °C,-21.1 kcal/mol
GCAGTGCGAAAGCCTTGC (((..((....))..))),47.6 °C,-15.2 kcal/mol
GCAGTGCGAAAGCTGTGC (((..((....))..))),50.2 °C,-19.4 kcal/mol
